Results as given in ChEMBL document CHEMBL1275451, “In vitro susceptibilities of invasive isolates of Candida species: rapid increase in rates of fluconazole susceptible-dose dependent Candida glabrata isolates” (2008).
Converted amounts (≈) assume the structure as drawn. *1 amine or outer side, *2 acyl side, *3 side chain or, on linkers, in order; H or OH if unused. Where a SMILES comes first, the peptide text is derived from it. Bridges are numbered along the chain shown (N, C = ends). [ ]: non-standard residue; d: D form. The star is where a group is joined. pTerphenylCO(4''-OnC5H11) = CCCCCOc1ccc(-c2ccc(-c3ccc(C(=O)*)cc3)cc2)cc1; Orn(4R-OH,5R-OH) = O=C([C@H](C[C@@H](O)[C@@H](O)N[*:3])N[*:1])[*:2]; hTyr(3S-OH,4S-OH) = N[C@H](C(=O)O)[C@H](O)[C@@H](O)c1ccc(O)cc1; Pro(3S-OH,4S-Me) = C[C@H]1CN[C@H](C(=O)O)[C@H]1O; Hyp = O=C(O)[C@@H]1C[C@@H](O)CN1

Assays:
Type in all cases: functional
[1] = tested on: Pichia kudriavzevii; assay: Antifungal activity against Candida krusei after 48 hrs by CLSI method
Method in brief: (§1)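 Broth microdilution MICs were run on invasive clinical Candida isolates under CLSI M27-A2, with incubation at 35°C for 48 h before reading. MICs were interpreted under the same guideline to place isolates as susceptible, susceptible-dose dependent or resistant, reported as percentage of isolates per category, with MIC range, MIC50 and MIC90.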

[2] = tested on: Candida albicans; assay: Antifungal activity against Candida albicans after 48 hrs by CLSI method
[3] = tested on: Nakaseomyces glabratus; assay: Antifungal activity against Candida glabrata assessed as susceptible isolates after 48 hrs by CLSI method
Method in brief: as §1, with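 “reading. Control strains were C. parapsilosis ATCC 22019 and C. krusei ATCC 6258.” for “reading.”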

[4] = tested on: Candida tropicalis; assay: Antifungal activity against Candida tropicalis assessed as susceptible isolates after 48 hrs by CLSI method
Method in brief: as §1, with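 “reading. Control strains were C. parapsilosis ATCC 22019 and C. krusei ATCC 6258.” for “reading.”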

[5] = tested on: Nakaseomyces glabratus; assay: Antifungal activity against Candida glabrata after 48 hrs by CLSI method
[6] = tested on: Clavispora lusitaniae; assay: Antifungal activity against Candida lusitaniae assessed as susceptible isolates after 48 hrs by CLSI method
Method in brief: as §1, with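 “reading. Control strains were C. parapsilosis ATCC 22019 and C. krusei ATCC 6258.” for “reading.”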

[7] = tested on: Candida tropicalis; assay: Antifungal activity against Candida tropicalis after 48 hrs by CLSI method
Method in brief: as §1, with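 “reading. Control strains were C. parapsilosis ATCC 22019 and C. krusei ATCC 6258.” for “reading.”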

[8] = tested on: Meyerozyma guilliermondii; assay: Antifungal activity against Candida guilliermondii assessed as susceptible isolates after 48 hrs by CLSI method
Method in brief: as §1, with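 “reading. Control strains were C. parapsilosis ATCC 22019 and C. krusei ATCC 6258.” for “reading.”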

[9] = tested on: Clavispora lusitaniae; assay: Antifungal activity against Candida lusitaniae after 48 hrs by CLSI method
[10] = tested on: Candida parapsilosis; assay: Antifungal activity against Candida parapsilosis assessed as susceptible isolates after 48 hrs by CLSI method
Method in brief: as §1, with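 “reading. Control strains were C. parapsilosis ATCC 22019 and C. krusei ATCC 6258.” for “reading.”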

[11] = tested on: Candida albicans; assay: Antifungal activity against Candida albicans assessed as susceptible isolates after 48 hrs by CLSI method
Method in brief: as §1, with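 “reading. Control strains were C. parapsilosis ATCC 22019 and C. krusei ATCC 6258.” for “reading.”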

[12] = tested on: Pichia kudriavzevii; assay: Antifungal activity against Candida krusei assessed as susceptible isolates after 48 hrs by CLSI method
Method in brief: as §1, with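 “reading. Control strains were C. parapsilosis ATCC 22019 and C. krusei ATCC 6258.” for “reading.”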

[13] = tested on: Candida parapsilosis; assay: Antifungal activity against Candida parapsilosis after 48 hrs by CLSI method; settings: Lodderomyces parapsilosis
Method in brief: as §1, with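 “reading. Control strains were C. parapsilosis ATCC 22019 and C. krusei ATCC 6258.” for “reading.”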

[14] = tested on: Meyerozyma guilliermondii; assay: Antifungal activity against Candida guilliermondii after 48 hrs by CLSI method
[15] = tested on: Candida parapsilosis; assay: Antifungal activity against Candida parapsilosis assessed as susceptible dose-dependent isolates after 48 hrs by CLSI method
Method in brief: as §1, with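 “reading. Control strains were C. parapsilosis ATCC 22019 and C. krusei ATCC 6258.” for “reading.”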

[16] = tested on: Candida tropicalis; assay: Antifungal activity against Candida tropicalis assessed as susceptible dose-dependent isolates after 48 hrs by CLSI method
Method in brief: as §1, with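 “reading. Control strains were C. parapsilosis ATCC 22019 and C. krusei ATCC 6258.” for “reading.”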

[17] = tested on: Clavispora lusitaniae; assay: Antifungal activity against Candida lusitaniae assessed as resistant isolates after 48 hrs by CLSI method
Method in brief: as §1, with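 “reading. Control strains were C. parapsilosis ATCC 22019 and C. krusei ATCC 6258.” for “reading.”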

[18] = tested on: Nakaseomyces glabratus; assay: Antifungal activity against Candida glabrata assessed as resistant isolates after 48 hrs by CLSI method
Method in brief: as §1, with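 “reading. Control strains were C. parapsilosis ATCC 22019 and C. krusei ATCC 6258.” for “reading.”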

[19] = tested on: Meyerozyma guilliermondii; assay: Antifungal activity against Candida guilliermondii assessed as susceptible dose-dependent isolates after 48 hrs by CLSI method
Method in brief: as §1, with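 “reading. Control strains were C. parapsilosis ATCC 22019 and C. krusei ATCC 6258.” for “reading.”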

[20] = tested on: Nakaseomyces glabratus; assay: Antifungal activity against Candida glabrata assessed as susceptible dose-dependent isolates after 48 hrs by CLSI method
Method in brief: as §1, with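 “reading. Control strains were C. parapsilosis ATCC 22019 and C. krusei ATCC 6258.” for “reading.”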

[21] = tested on: Candida tropicalis; assay: Antifungal activity against Candida tropicalis assessed as resistant isolates after 48 hrs by CLSI method
Method in brief: as §1, with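 “reading. Control strains were C. parapsilosis ATCC 22019 and C. krusei ATCC 6258.” for “reading.”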

[22] = tested on: Candida parapsilosis; assay: Antifungal activity against Candida parapsilosis assessed as resistant isolates after 48 hrs by CLSI method
Method in brief: as §1, with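 “reading. Control strains were C. parapsilosis ATCC 22019 and C. krusei ATCC 6258.” for “reading.”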

[23] = tested on: Candida albicans; assay: Antifungal activity against Candida albicans assessed as susceptible dose-dependent isolates after 48 hrs by CLSI method
Method in brief: as §1, with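 “reading. Control strains were C. parapsilosis ATCC 22019 and C. krusei ATCC 6258.” for “reading.”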

[24] = tested on: Pichia kudriavzevii; assay: Antifungal activity against Candida krusei assessed as resistant isolates after 48 hrs by CLSI method
Method in brief: as §1, with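 “reading. Control strains were C. parapsilosis ATCC 22019 and C. krusei ATCC 6258.” for “reading.”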

[25] = tested on: Clavispora lusitaniae; assay: Antifungal activity against Candida lusitaniae assessed as susceptible dose-dependent isolates after 48 hrs by CLSI method
Method in brief: as §1, with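 “reading. Control strains were C. parapsilosis ATCC 22019 and C. krusei ATCC 6258.” for “reading.”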

[26] = tested on: Meyerozyma guilliermondii; assay: Antifungal activity against Candida guilliermondii assessed as resistant isolates after 48 hrs by CLSI method
Method in brief: as §1, with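 “reading. Control strains were C. parapsilosis ATCC 22019 and C. krusei ATCC 6258.” for “reading.”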

[27] = tested on: Pichia kudriavzevii; assay: Antifungal activity against Candida krusei assessed as susceptible dose-dependent isolates after 48 hrs by CLSI method
Method in brief: as §1, with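 “reading. Control strains were C. parapsilosis ATCC 22019 and C. krusei ATCC 6258.” for “reading.”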

[28] = tested on: Candida albicans; assay: Antifungal activity against Candida albicans assessed as resistant isolates after 48 hrs by CLSI method
Method in brief: as §1, with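 “reading. Control strains were C. parapsilosis ATCC 22019 and C. krusei ATCC 6258.” for “reading.”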

Compound: C[C@@H]1[C@H](O)[C@@H](C)/C=C/C=C/C=C/C=C/C=C/C=C/C=C/[C@H](O[C@@H]2O[C@H](C)[C@@H](O)[C@H](N)[C@@H]2O)C[C@@H]2O[C@](O)(C[C@@H](O)C[C@@H](O)[C@H](O)CC[C@@H](O)C[C@@H](O)CC(=O)O[C@H]1C)C[C@H](O)[C@H]2C(=O)O [AMPHOTERICIN B]
- MIC50 [1]: 2 µg/mL (≈ 2.16 µM)
- MIC90 [1]: 2 µg/mL (≈ 2.16 µM)
- MIC [2]: 1 µg/mL (≈ 1.08 µM)
- MIC50 [2]: 1 µg/mL (≈ 1.08 µM)
- MIC90 [2]: 1 µg/mL (≈ 1.08 µM)
- Activity [3]: 47%
- Activity [4]: 98%
- MIC50 [5]: 2 µg/mL (≈ 2.16 µM)
- MIC90 [5]: 2 µg/mL (≈ 2.16 µM)
- Activity [6]: 100%
- MIC [7]: 0.5 µg/mL (≈ 0.541 µM)
- MIC50 [7]: 0.5 µg/mL (≈ 0.541 µM)
- MIC90 [7]: 1 µg/mL (≈ 1.08 µM)
- Activity [8]: 97%
- MIC50 [9]: 1 µg/mL (≈ 1.08 µM)
- MIC90 [9]: 1 µg/mL (≈ 1.08 µM)
- Activity [10]: 98%
- Activity [11]: 100%
- Activity [12]: 5%

Compound: CCCCCOc1ccc(-c2ccc(-c3ccc(C(=O)N[C@H]4C[C@@H](O)[C@@H](O)NC(=O)[C@@H]5[C@@H](O)[C@@H](C)CN5C(=O)[C@H]([C@@H](C)O)NC(=O)[C@H]([C@H](O)[C@@H](O)c5ccc(O)cc5)NC(=O)[C@@H]5C[C@@H](O)CN5C(=O)[C@H]([C@@H](C)O)NC4=O)cc3)cc2)cc1 [ANIDULAFUNGIN] ({pTerphenylCO(4''-OnC5H11)}-[Orn(4R-OH,5R-OH)]T[Hyp][hTyr(3S-OH,4S-OH)]T[Pro(3S-OH,4S-Me)]; lactam 1-C)
- MIC50 [13]: 1 µg/mL (≈ 0.877 µM)
- MIC90 [13]: 2 µg/mL (≈ 1.75 µM)
- MIC50 [1]: 0.12 µg/mL (≈ 0.105 µM)
- MIC90 [1]: 0.25 µg/mL (≈ 0.219 µM)
- MIC [2]: 0.015 µg/mL (≈ 0.0132 µM)
- MIC50 [2]: 0.015 µg/mL (≈ 0.0132 µM)
- MIC90 [2]: 0.015 µg/mL (≈ 0.0132 µM)
- MIC50 [5]: 0.03 µg/mL (≈ 0.0263 µM)
- MIC90 [5]: 0.03 µg/mL (≈ 0.0263 µM)
- MIC50 [14]: 1 µg/mL (≈ 0.877 µM)
- MIC90 [14]: 2 µg/mL (≈ 1.75 µM)
- MIC50 [7]: 0.03 µg/mL (≈ 0.0263 µM)
- MIC90 [7]: 0.06 µg/mL (≈ 0.0526 µM)
- MIC50 [9]: 0.06 µg/mL (≈ 0.0526 µM)
- MIC90 [9]: 0.12 µg/mL (≈ 0.105 µM)

Compound: CC[C@H](C)C[C@H](C)CCCCCCCCC(=O)N[C@H]1C[C@@H](O)[C@@H](NCCN)NC(=O)[C@@H]2[C@@H](O)CCN2C(=O)[C@H]([C@H](O)CCN)NC(=O)[C@H]([C@H](O)[C@@H](O)c2ccc(O)cc2)NC(=O)[C@@H]2C[C@@H](O)CN2C(=O)[C@H]([C@@H](C)O)NC1=O [CASPOFUNGIN]
- MIC50 [13]: 1 µg/mL (≈ 0.915 µM)
- MIC90 [13]: 2 µg/mL (≈ 1.83 µM)
- MIC50 [1]: 1 µg/mL (≈ 0.915 µM)
- MIC90 [1]: 1 µg/mL (≈ 0.915 µM)
- MIC50 [2]: 0.25 µg/mL (≈ 0.229 µM)
- MIC90 [2]: 0.25 µg/mL (≈ 0.229 µM)
- MIC50 [5]: 0.25 µg/mL (≈ 0.229 µM)
- MIC90 [5]: 0.25 µg/mL (≈ 0.229 µM)
- MIC50 [14]: 2 µg/mL (≈ 1.83 µM)
- MIC90 [14]: 2 µg/mL (≈ 1.83 µM)
- MIC50 [7]: 0.25 µg/mL (≈ 0.229 µM)
- MIC90 [7]: 0.5 µg/mL (≈ 0.457 µM)
- MIC50 [9]: 2 µg/mL (≈ 1.83 µM)
- MIC90 [9]: 2 µg/mL (≈ 1.83 µM)

Compound: OC(Cn1cncn1)(Cn1cncn1)c1ccc(F)cc1F [FLUCONAZOLE]
- Activity [15]: 2%
- Activity [16]: 0%
- Activity [17]: 0%
- MIC50 [13]: 1 µg/mL (≈ 3.27 µM)
- MIC90 [13]: 2 µg/mL (≈ 6.53 µM)
- Activity [18]: 6%
- Activity [19]: 9%
- Activity [20]: 73%
- MIC50 [1]: 32 µg/mL (≈ 104 µM)
- MIC90 [1]: 64 µg/mL (≈ 209 µM)
- MIC [2]: 0.12 µg/mL (≈ 0.392 µM)
- MIC50 [2]: 0.12 µg/mL (≈ 0.392 µM)
- MIC90 [2]: 0.25 µg/mL (≈ 0.816 µM)
- Activity [3]: 22%
- Activity [21]: 0%
- Activity [4]: 100%
- Activity [22]: 0%
- MIC50 [5]: 16 µg/mL (≈ 52.2 µM)
- MIC90 [5]: 32 µg/mL (≈ 104 µM)
- Activity [6]: 100%
- Activity [23]: 0%
- Activity [24]: 38%
- MIC50 [7]: 1 µg/mL (≈ 3.27 µM)
- MIC90 [7]: 2 µg/mL (≈ 6.53 µM)
- Activity [25]: 0%
- Activity [26]: 3%
- Activity [27]: 63%
- Activity [28]: 0%
- Activity [8]: 88%
- MIC50 [9]: 0.25 µg/mL (≈ 0.816 µM)
- MIC90 [9]: 0.5 µg/mL (≈ 1.63 µM)
- Activity [10]: 98%
- Activity [11]: 100%
- Activity [12]: 0%
